An excerpt weighted towards active compounds, which were near 3.1% of everything screened.
PAX8 reporter – lowers PAX8-driven luciferase in RMG-I cells; RMG-I TPO-luciferase reporter, SteadyGlo, 24 h; inhibition, % at 12.6 µM; 360,000 tested, 1.2% active;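 active = mean replicate inhibition at least 60% with every replicate also reaching 60%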;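 also: luciferase light reporting Pax8 driven TPO promoter activity; plate controls were median of neutral control wells for no effect and mitoxantrone controls for full effect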
EWS-Fli block – EWS/Fli transcriptional activity inhibition; 350,000 tested, 0.67% active; A673 NR0B1-luciferase reporter, viability-normalised; inhibition, % at 12.6 µM;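 active = mean inhibition of at least 50% after viability correction, with every replicate also passing that limit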;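 also: firefly luciferase signal divided by Alamar Blue viability fluorescence both relative to DMSO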
PGC1a acetyl inh – modulators of PGC1a acetylation; inhibition, % at 15.6 µM; U2OS PGC1a acetylation, AlphaScreen anti-acetyl-lysine; with virally co-expressed GCN5 acetyltransferase; 350,000 tested, 0.17% active;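 active = every replicate shows inhibition of at least 40%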;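 also: 0% = neutral control wells and 100% = positive control wells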
FGF22 binding – shifts melting point of recombinant human FGF22; recombinant FGF22 thermal shift, SYPRO orange fluorescence; percent of sucrose octasulfate shift, DMSO zero; activity (Tm shift, normalised), % at 9.99 µM; 340,000 tested, 1.5% active;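 active = mean Tm shift, scaled 0 neutral to 100 positive control, at about 1.3% or above, every replicate too, limit read from the data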
Target sequence (Q9HCT0 whole entry, looked up): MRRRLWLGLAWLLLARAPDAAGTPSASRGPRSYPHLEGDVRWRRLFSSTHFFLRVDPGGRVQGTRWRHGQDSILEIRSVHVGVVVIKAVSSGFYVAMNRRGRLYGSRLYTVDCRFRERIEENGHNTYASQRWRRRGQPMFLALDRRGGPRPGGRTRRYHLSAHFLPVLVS
HIV Env fusion – inhibitors of HIV Env-mediated cell fusion. HeLa-JRFL Env/CEM21 cell fusion, luciferase. inhibition, % at 12.3 µM. 360,000 tested, 1.1% active;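 active = mean replicate inhibition score of at least 50 and every replicate individually at or above 50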;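 also: 0% = plate neutral controls and 100% = maraviroc near 300 nM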
FN deposition inh – fibronectin deposition inhibition. AH1F fibroblasts, Alexa488-fibronectin deposition fluorescence, overnight. inhibition, % at 12.6 µM. 350,000 tested, 0.086% active;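 active = mean inhibition across replicates of 30% or more, regardless of how many single replicates reach that level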;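 also: positive control wells lacked labelled fibronectin entirely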
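Material: AH1F fibroblast monolayer depositing Alexa488-labelled fibronectin into matrix | Input: 10000 AH1F cells/well | Medium: DMEM plus 2% serum, read in PBS | Reagent: Alexa488-fibronectin, 24 nM final in well | Compound dosing: One dose per compound, pinned | Schedule: 1 h adhesion, overnight exposure | Measured by: Fluorescence at 485 nm excitation, 525 nm emission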
* marks the source's active call; other numbers are inactive results; ? = inconclusive; nt = no result given; [ ] = dose if it differs, or a comment.

SMILES | PAX8 reporter | EWS-Fli block | PGC1a acetyl inh | FGF22 binding | HIV Env fusion | FN deposition inh
CCCC#Cc1cnc2c(c1)C(=O)N([C@@H](C)CO)C[C@@H](C)[C@H](CN(C)C(=O)c1ccc(F)cc1)O2 | nt | -12.6 | 18.2 | -0.3 | 8.3[16.7 µM] | nt
Cc1ccccc1NS(=O)(=O)c1ccc(C)c(C(=O)N2CCOCC2)c1 | 8.3 | nt | -2.4 | 0.0 | 15.5 | -1.6
C[C@@H]1CCCCO[C@@H](CN(C)Cc2ccc(Cl)c(Cl)c2)[C@H](C)CN([C@H](C)CO)C(=O)c2cc(NS(=O)(=O)c3ccccc3)ccc2O1 | 93.0* | 3.8 | 17.4 | 0.5 | 38.3[16.7 µM] | nt
Oc1c(I)cc(Cl)c2cccnc12 | 78.7* | 16.4 | 20.8 | 0.2 | 5.2 | 8.6
O=C(C[C@@H]1CC[C@@H]2[C@H](COC[C@H](O)CN2C(=O)Nc2ccc(C(F)(F)F)cc2)O1)NC1Cc2ccccc2C1 | -1.7 | 22.7 | -4.9 | -0.1 | -71.9[16.7 µM] | -3.6
O=C(NN=Cc1ccccc1O)C1CC1 | -6.2 | 1.0 | 9.5 | 43.2* | nt | 4.0
C[C@@H]1CN([C@H](C)CO)C(=O)c2cc(NC(=O)C3CCCCC3)ccc2O[C@@H](C)CCCCO[C@H]1CN(C)Cc1ccncc1 | 7.8 | 2.1 | 10.5 | -0.2 | 3.7[16.7 µM] | nt
CCOC(=O)c1ccoc1CSCC(=O)N1CCN(S(=O)(=O)c2ccc(C)cc2)CC1 | nt | nt | -8.9 | nt | 56.0* | 8.7
COc1ccc(S(=O)(=O)Nc2ccc3c(c2)CC(=O)N([C@H](C)CO)C[C@H](C)[C@H](CN(C)Cc2ccc(-c4ccccc4)cc2)O3)cc1 | 17.2 | 8.6 | -0.3 | 0.0 | 11.8[16.7 µM] | nt
Cn1c(/C=C/c2ccccc2)nc2ccccc21 | 78.8* | 59.1* | nt | 0.1 | -5.5 | 4.3
CS(=O)(=O)c1ccc(Cl)c(NC(=O)CSc2nnc3n2CCCCC3)c1 | 6.9 | 3.6 | 0.1 | 43.8* | -74.3 | 5.7
COc1ccc([C@@H]2[C@@H]3C(=O)N(C(C)(C)C)C(=O)[C@@H]3[C@]3(Cc4ccc(Cl)cc4)C(=O)N(c4ccc(Br)cc4)C(=O)N23)cc1 | -3.6 | 7.0 | nt | 0.0 | 49.3 | 7.4
CCOC(=O)C1(CCCc2ccccc2)CCN(Cc2nccn2CC)CC1 | 6.2 | 24.6 | nt | 43.4* | -3.6 | -3.5
C[C@H](CO)N1C[C@H](C)[C@@H](CN(C)C(=O)Nc2cccc3ccccc23)Oc2ccc(NC(=O)Nc3ccc(C(F)(F)F)cc3)cc2CC1=O | 47.0 | 15.6 | -8.9 | 0.3 | -17.9[16.7 µM] | nt
c1ccc(N(c2ccccc2)c2nc(-n3ccnc3)nc(-n3ccnc3)n2)cc1 | nt | nt | -17.9 | nt | nt | nt
O=C(NCCN1CCCC1)[C@@H]1[C@@H](CO)[C@@H]2Cn3c(cccc3=O)[C@H]1N2C(=O)NC1CCCC1 | -30.8 | -11.7 | -1.1 | nt | nt | nt
C[C@H]1CCCCO[C@H](CN(C)S(=O)(=O)c2cccs2)[C@@H](C)CN([C@@H](C)CO)C(=O)c2cc(NC(=O)c3ccccc3)ccc2O1 | -9.4 | -0.5 | -6.0 | -0.2 | 3.8[16.7 µM] | nt
COc1ccc(NC(=O)Nc2ccc3c(c2)C(=O)N([C@@H](C)CO)C[C@@H](C)[C@H](CN(C)Cc2ccc(-c4ccccc4)cc2)O3)cc1 | nt | -1.1 | -10.4 | -0.7 | nt | nt
O=C(c1ccco1)N1N=C(c2ccc(Cl)cc2)CC1(O)C(F)(F)F (stereo unspecified) | -14.4 | 2.1 | ? | 43.0* | 32.1 | 1.2
C[C@@H]1CCCCO[C@H](CN(C)C(=O)NC2CCCCC2)[C@H](C)CN([C@@H](C)CO)C(=O)c2cc(NC(=O)Nc3ccc(C(F)(F)F)cc3)ccc2O1 | 71.4* | 3.0 | 16.4 | 0.1 | 0.1[16.7 µM] | nt
CN(C)/C=C/C(=O)c1ccccc1 | -34.5 | -10.2 | 0.5 | 0.5 | -52.1 | 4.2
Nc1ccccc1-c1nnc(SCC(=O)Nc2ccccc2OC(F)F)[nH]c1=O | 18.7 | -9.3 | -10.0 | 43.3* | 11.2 | -3.8
CCOC(=O)COc1nc2c(c(-c3ccco3)c1C#N)CCc1ccccc1-2 | 11.8 | -12.0 | -6.1 | -0.3 | 56.7* | -1.8
O=C(NCC(c1ccc(F)cc1)N1CCOCC1)c1ccccc1F (stereo unspecified) | -17.1 | 10.3 | -8.2 | 0.1 | -18.7 | 2.0
